Compound activity (PubChem BioAssay)
Pf Dd2 inh: inhibitors of Plasmodium falciparum Dd2 growth | P. falciparum Dd2 growth, SYBR Green, 72 h; stronger effect = lower value | activity change, % at 10 µM | hit rate 2.3% among 94,000; in the data active means activity change below about -80%; inconclusive means no clear call, values can overlap the other calls
IDH1 R132H inh: blocks human IDH1 R132H reductase activity; hit rate 0.18% among 70,000; diaphorase/resazurin fluorescence, 60 min; inhibition, % at 10 µM; O75874; AID 624101; in the data active means inhibition above about 34%; inconclusive means no clear call, values can overlap the other calls; inactive means below about 11%
Target sequence (O75874 whole entry R132H): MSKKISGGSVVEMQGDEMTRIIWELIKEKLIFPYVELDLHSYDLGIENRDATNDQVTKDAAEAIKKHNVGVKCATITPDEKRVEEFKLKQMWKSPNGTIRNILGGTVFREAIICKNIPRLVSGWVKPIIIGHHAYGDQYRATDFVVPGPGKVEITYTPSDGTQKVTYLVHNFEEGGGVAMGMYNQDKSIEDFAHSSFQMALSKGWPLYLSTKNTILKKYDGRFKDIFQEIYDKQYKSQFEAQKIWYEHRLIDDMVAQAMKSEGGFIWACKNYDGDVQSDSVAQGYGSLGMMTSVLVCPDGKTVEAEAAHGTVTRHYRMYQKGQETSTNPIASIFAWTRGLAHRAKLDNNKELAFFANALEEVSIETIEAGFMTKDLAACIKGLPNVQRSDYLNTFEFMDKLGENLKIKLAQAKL
T cruzi growth-1: T. cruzi proliferation inhibition; T. cruzi beta-gal in NIH3T3, GalScreen luminescence, 90 h; inhibition, % at 8.34 µM; hit rate 5.9% among 77,000; AID 624255;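 active means mean inhibition above about 93%, with at least 55% of replicates each passing it, limit read from the data, passing the limit was not always enough; inconclusive means only one of those two conditions holds; inactive means neither condition holds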
KDM4C inh: inhibitors of human demethylase GASC-1 KDM4C | Q9H3R0 | inhibition, % at 12.5 µM | AID 720574 | GST-KDM4C 2-372, H3K9me3 peptide, LANCE TR-FRET | hit rate 0.15% among 96,000;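 active means mean replicate inhibition above about 25%, with at least 55% of replicates also reaching it, limit read from the data, passing the limit was not always enough; inconclusive means only one of those two conditions met; inactive means neither condition met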
Target sequence (Q9H3R0 2-372 limits assumed): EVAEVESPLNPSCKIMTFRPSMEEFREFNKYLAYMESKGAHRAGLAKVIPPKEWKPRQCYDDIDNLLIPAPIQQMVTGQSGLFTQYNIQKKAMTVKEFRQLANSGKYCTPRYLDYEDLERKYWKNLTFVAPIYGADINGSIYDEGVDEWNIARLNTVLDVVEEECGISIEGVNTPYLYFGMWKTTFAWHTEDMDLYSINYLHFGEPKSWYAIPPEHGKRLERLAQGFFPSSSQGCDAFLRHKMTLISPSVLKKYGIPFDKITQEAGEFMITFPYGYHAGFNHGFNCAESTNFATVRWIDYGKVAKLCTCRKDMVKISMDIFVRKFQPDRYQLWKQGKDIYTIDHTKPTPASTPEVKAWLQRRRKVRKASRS
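Assay system: GST-GASC-1 enzyme fragment 2-372 | Amount: 10 nM enzyme | Medium: HEPES buffer, pH 7.5, plus ascorbate | Reagent: H3K9me3 peptide substrate, Fe(II), 2-oxoglutarate | Doses: Single-point compound screen | Incubation: 30 min demethylation and 1 h detection at room temperature | Measured by: LANCE TR-FRET, excitation 340 nm, emissions 618 and 671 nm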
T cruzi growth-2: Trypanosoma cruzi proliferation inhibition | shares compounds with T cruzi growth-1 | T. cruzi beta-gal in NIH3T3, GalScreen luminescence, 90 h | inhibition, % at 8.35 µM | hit rate 72% among 5,600 | AID 651739;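 active means mean replicate inhibition above about 95% and at least 55% of replicates individually reaching it, limit read from the data; inconclusive means only one of the two criteria is met; inactive means neither criterion is met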
T cruzi growth-3: inhibitors of T. cruzi proliferation; shares compounds with T cruzi growth-1; T. cruzi beta-gal in NIH3T3, GalScreen luminescence, 90 h; inhibition, % at 2.09 µM; hit rate 21% among 5,600;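 active means mean inhibition above about 95%, with at least 55% of replicates also reaching it, limit read from the data; inconclusive means meets just one of the two conditions; inactive means meets neither condition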
3T3 cytotox: cytotoxicity in mouse NIH/3T3 fibroblasts. shares compounds with T cruzi growth-1. NIH/3T3 viability, CellTiter-Glo ATP luminescence, 90 h. cytotoxicity (signal decrease), % at 8.35 µM. hit rate 14% among 5,600;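 active means mean signal decrease across replicates above about 35% based on untreated-well scatter, with enough replicates individually passing, limit read from the data; inconclusive means no rule stated though some were filed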
3T3 cytotox 2: kills mouse NIH/3T3 fibroblasts. NIH/3T3 viability, CellTiter-Glo ATP luminescence, 90 h. hit rate 56% among 5,600. shares compounds with T cruzi growth-1. inhibition, % at 24.9 µM;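 active means mean loss of cell viability signal at or above a set limit, and enough replicates individually reaching it; inconclusive means meets only the mean limit or only the replicate share; inactive means meets neither condition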
Large screens that a line does not name were inactive (follow-up assays come after a bar, where shown). This is a sample that favours compounds with a hit; in the whole collection about 5.9% have one here.

CCCN(C)C[C@H]1Oc2cc(C#Cc3cccc(F)c3)ccc2S(=O)(=O)N([C@H](C)CO)C[C@@H]1C	T cruzi growth-1 110 (no result: Pf Dd2 inh) | T cruzi growth-2 112 | T cruzi growth-3 inactive | 3T3 cytotox inactive | 3T3 cytotox 2 104
Cc1cccc(S(=O)(=O)N2CCCCN3[C@H](CO)[C@H](c4ccc(C#CC(C)C)cc4)[C@@H]3C2)c1	T cruzi growth-1 97 (no result: IDH1 R132H inh) | T cruzi growth-2 98 | T cruzi growth-3 100 | 3T3 cytotox 37 | 3T3 cytotox 2 105
C[C@@H]1CN([C@H](C)CO)C(=O)c2cc(C#Cc3ccccc3)cnc2O[C@H]1CN(C)S(=O)(=O)c1ccccc1F	T cruzi growth-1 inconclusive (no result: IDH1 R132H inh, KDM4C inh) | T cruzi growth-2 104.7 | T cruzi growth-3 inactive | 3T3 cytotox inactive | 3T3 cytotox 2 45.8
COc1ccc(NC(=O)Nc2cccc3c2O[C@H](CN(C)Cc2ccc(Cl)c(Cl)c2)[C@H](C)CN([C@H](C)CO)C3=O)cc1	none (no result: IDH1 R132H inh)
COC(=O)CSc1nc(NC(C)C)nc(N2CCOCC2)n1	none (no result: Pf Dd2 inh, T cruzi growth-1, KDM4C inh)
O=C(NC1Cc2ccccc2C1)[C@@H]1N[C@@H]2c3ccc(C4=CCCC4)c(=O)n3C[C@@H]2[C@H]1CO	none (no result: IDH1 R132H inh)
CCc1cnc(N2[C@@H](C#N)[C@H](c3ccccc3)[C@@H]2CO)s1	none (no result: IDH1 R132H inh)
CO[C@@H](CN(C)S(=O)(=O)c1ccc(Cl)cc1)[C@@H](C)CN([C@H](C)CO)S(=O)(=O)c1cccc(Cl)c1	T cruzi growth-1 inconclusive | T cruzi growth-2 inactive | T cruzi growth-3 inactive | 3T3 cytotox 54.2 | 3T3 cytotox 2 78.8
COc1ccc(CN(C)C[C@H]2OCCCC[C@H](C)Oc3ccc(NS(=O)(=O)c4ccccc4)cc3C(=O)N([C@@H](C)CO)C[C@H]2C)cc1	T cruzi growth-1 103 (no result: IDH1 R132H inh) | T cruzi growth-2 109 | T cruzi growth-3 inactive | 3T3 cytotox inactive | 3T3 cytotox 2 90
C[C@H](CO)N1C[C@H](C)[C@H](CN(C)Cc2ccccc2)Oc2cc(/C=C/c3ccccc3)ccc2S1(=O)=O	T cruzi growth-1 102.6 | T cruzi growth-2 100.4 | T cruzi growth-3 100.0 | 3T3 cytotox inactive | 3T3 cytotox 2 104.1
C[C@@H]1CCCCO[C@H](CN(C)C(=O)Nc2ccccc2)[C@@H](C)CN([C@H](C)CO)C(=O)c2cc(NS(=O)(=O)c3cn(C)cn3)ccc2O1	none (no result: IDH1 R132H inh, KDM4C inh)
Cc1cccc(S(=O)(=O)N2CCCCN3[C@H](CO)[C@H](c4ccc(-c5ccncc5)cc4)[C@H]3C2)c1	T cruzi growth-1 110 (no result: IDH1 R132H inh) | T cruzi growth-2 107 | T cruzi growth-3 inactive | 3T3 cytotox inactive | 3T3 cytotox 2 37
C[C@@H]1CN([C@@H](C)CO)C(=O)Cc2cc(NC(=O)c3ccncc3)ccc2O[C@H]1CN(C)Cc1ccc(-c2ccccc2)cc1	T cruzi growth-1 109.3 | T cruzi growth-2 103.9 | T cruzi growth-3 111.3 | 3T3 cytotox inactive | 3T3 cytotox 2 103.0
CNC(=O)C[C@@H]1CC[C@@H]2[C@H](COC[C@@H](O)CN2C(=O)c2ccccn2)O1	none (no result: IDH1 R132H inh)
COc1ccc(NC(=O)N(C)C[C@H]2Oc3cc(-c4ccncc4)ccc3S(=O)(=O)N([C@H](C)CO)C[C@@H]2C)cc1	none
C[C@H]1CN([C@@H](C)CO)C(=O)c2cc(NS(=O)(=O)c3ccc(F)cc3)ccc2O[C@@H]1CN(C)C(=O)Nc1ccc(F)cc1	none
CC(C)C#Cc1ccc([C@H]2[C@@H](CO)N(C(=O)c3cccc(F)c3)[C@H]2C#N)cc1	none (no result: IDH1 R132H inh)
COc1ccc(S(=O)(=O)N(C)C[C@@H]2OCCCC[C@@H](C)Oc3ccc(NC(=O)Nc4ccc(F)cc4)cc3C(=O)N([C@@H](C)CO)C[C@H]2C)cc1	T cruzi growth-1 111.2 (no result: IDH1 R132H inh) | T cruzi growth-2 107.4 | T cruzi growth-3 inactive | 3T3 cytotox inactive | 3T3 cytotox 2 inactive
Cc1noc(C)c1NC(=O)N(C)C[C@H]1Oc2ccc(NC(=O)C3CCCCC3)cc2CC(=O)N([C@H](C)CO)C[C@H]1C	none (no result: IDH1 R132H inh)
CC(C)(C)S(=O)N1Cc2cc(C(=O)NCCCN3CCOCC3)nc(-c3cccc(C#CCC4CCCC4)c3)c2[C@@H]1CCO (stereo partly drawn)	T cruzi growth-1 inconclusive | T cruzi growth-2 100 | T cruzi growth-3 inactive | 3T3 cytotox 42 | 3T3 cytotox 2 105
C[C@H](CO)N1C[C@H](C)[C@H](CN(C)Cc2ccc(C(F)(F)F)cc2)OCCCC[C@H](C)Oc2ccc(NC(=O)C3CCCCC3)cc2C1=O	T cruzi growth-1 98.9 | T cruzi growth-2 inconclusive | T cruzi growth-3 111.5 | 3T3 cytotox inactive | 3T3 cytotox 2 54.9
COc1ccc(NC(=O)N2CCCCN3[C@@H](CO)[C@H](c4ccc(C#Cc5ccccc5)cc4)[C@@H]3C2)cc1	none (no result: IDH1 R132H inh, KDM4C inh)
Cc1ccc(S(=O)(=O)N(C)C[C@@H]2OCCCC[C@@H](C)Oc3ccc(NC(=O)c4ccccc4)cc3C(=O)N([C@@H](C)CO)C[C@H]2C)cc1	Pf Dd2 inh -81, T cruzi growth-1 100 | T cruzi growth-2 108 | T cruzi growth-3 inactive | 3T3 cytotox inactive | 3T3 cytotox 2 31
O=C(NC[C@H]1N[C@H](CO)[C@@H]1c1ccc(C2=CCCCC2)cc1)c1cccc(F)c1	none (no result: IDH1 R132H inh)
N#Cc1cccc(-c2ccc3c(c2)[C@@H]2[C@@H](CCN2S(=O)(=O)c2ccccc2F)[C@@H](CO)N3)c1	T cruzi growth-1 107 (no result: IDH1 R132H inh) | T cruzi growth-2 99 | T cruzi growth-3 105 | 3T3 cytotox inactive | 3T3 cytotox 2 73
CCOc1ccccc1Nc1nc(Nc2ccccc2OCC)nc(Sc2nnc(C)s2)n1	none (no result: Pf Dd2 inh, T cruzi growth-1, KDM4C inh)
Cc1ccc(S(=O)(=O)Nc2ccc3c(c2)C(=O)N([C@@H](C)CO)C[C@H](C)[C@@H](CN(C)Cc2ccc4c(c2)OCO4)OCCCC[C@H](C)O3)cc1	T cruzi growth-1 104.5 | T cruzi growth-2 102.4 | T cruzi growth-3 inactive | 3T3 cytotox inactive | 3T3 cytotox 2 79.7
O=C(c1ccncc1)N1CC[C@H]2[C@H](CO)Nc3ccc(-c4ccc(F)cc4)cc3[C@H]21	T cruzi growth-1 99 (no result: IDH1 R132H inh) | T cruzi growth-2 inactive | T cruzi growth-3 inactive | 3T3 cytotox inactive | 3T3 cytotox 2 inactive
O=C(C1CCCC1)N1CCCCN2[C@H](CO)[C@@H](c3ccc(C#CC4(O)CCCC4)cc3)[C@H]2C1	T cruzi growth-1 104 (no result: IDH1 R132H inh, KDM4C inh) | T cruzi growth-2 inactive | T cruzi growth-3 inactive | 3T3 cytotox inactive | 3T3 cytotox 2 inactive
Cc1ccc(S(=O)(=O)Nc2ccc3c(c2)C(=O)N([C@H](C)CO)C[C@@H](C)[C@H](CN(C)C(=O)Nc2ccc(F)cc2)OCCCC[C@H](C)O3)cc1	T cruzi growth-1 99.7 | T cruzi growth-2 106.1 | T cruzi growth-3 inactive | 3T3 cytotox inactive | 3T3 cytotox 2 inactive
O=C(C[C@@H]1C[C@H]2c3cc(NC(=O)Nc4ccc(C(F)(F)F)cc4)ccc3O[C@H]2[C@@H](CO)O1)NCc1ccc(Cl)cc1	T cruzi growth-1 inconclusive | T cruzi growth-2 99.9 | T cruzi growth-3 inactive | 3T3 cytotox inactive | 3T3 cytotox 2 inactive
COc1ccc(NC(=O)N(C)C[C@H]2Oc3cc(C#CCC(C)C)ccc3S(=O)(=O)N([C@@H](C)CO)C[C@@H]2C)cc1	T cruzi growth-1 95.2 | T cruzi growth-2 105.9 | T cruzi growth-3 inactive | 3T3 cytotox inactive | 3T3 cytotox 2 89.1
